Drawing on ChEMBL document CHEMBL1124157, “Absolute configurations and pharmacological activities of the optical isomers of fluoxetine, a selective serotonin-uptake inhibitor” (J Med Chem, 1988), this text covers ED50 and Ki for two compounds.

Format in all cases: functional
The species entered for assay [1] is Mus musculus. As to the kind of experiment: Antagonistic activity against acetic acid induced abdominal constriction (writhing) in mice. To be noted: Abdomen. The essentials: (§1)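 Male CF-1 mice (~20 g), fasted overnight, five per point, each used once. Drug given sc in distilled water, 10 mL/kg, 20 min before 0.6% acetic acid ip (10 mL/kg). Writhes counted for 10 min starting 5 min after acid. Percent inhibition versus same-day controls; ED50 by probit least-squares of log dose.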
(An intraperitoneal irritant provokes the stretching counted in writhing tests.)

Assay [2] is filed under the species Mus musculus. Briefly: Ability to antagonize p-chloroamphetamine-induced depletion of brain serotonin in mouse. The essentials:
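Male albino mice (16–20 g), groups of five; compound given ip as aqueous solution, then 1 h later p-chloroamphetamine HCl 20.6 mg/kg ip. Decapitation 6 h after that; whole brains frozen on dry ice, stored at -15 °C, serotonin measured by HPLC with electrochemical detection. ED50 from dose-response.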

For assay [3], the system named is Mus musculus. Briefly: Antagonistic activity against acetic acid induced abdominal constriction (writhing) in mice, when administered in combination with 0.2 mg/kg of morphine. To be noted: Abdomen. In a few lines:
as §1

For assay [4], the species on record is Mus musculus. Briefly: Inhibition of serotonin uptake carrier in mice.
The species named for another assay is Rattus norvegicus. Briefly: Ability to antagonize saccharin-induced drinking (palatability-induced ingestion) in rats. In a few lines:
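Long-Evans hooded male rats (400–600 g, n=24), individually housed, given 2 h weekday access to 0.01 M sodium saccharin; water and chow free except 0.5 h before and during access. Drug ip, 1 mL/kg, 0.5 h before access. Intake expressed as ratio to nearest noninjection (Thursday) control, normalized to distilled-water group = 100%; mean of four to six rats; ED50 with 95% confidence limits.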

A word on the ED50: it is the midpoint of the dose-response relation. One may read the Ki as a dissociation constant, usually derived from enzyme kinetics or from competition with a known ligand. As to `CNCC[C@H](Oc1ccc(C(F)(F)F)cc1)c1ccccc1`, the ED50 was 25.7 mg/kg in the assay listed under Mus musculus [1], 2.1 mg/kg in the assay listed under Mus musculus [2], 5.7 mg/kg with Mus musculus [3] and 4.9 mg/kg in the assay filed under Rattus norvegicus. In addition, the Ki in the assay listed under Mus musculus [4] worked out at 0.033 µM.

`CNCC[C@@H](Oc1ccc(C(F)(F)F)cc1)c1ccccc1` [R-FLUOXETINE]: the ED50 was determined as 15.3 mg/kg in the assay listed under Mus musculus [1], 1.2 mg/kg in the assay listed under Mus musculus [2], 3.6 mg/kg with Mus musculus [3] and 6.1 mg/kg in the assay listed under Rattus norvegicus. For the same compound, affinity in the assay filed under Mus musculus [4] was put at a Ki of 0.021 µM.
